In ChEMBL document CHEMBL2157991, “Synthesis and pharmacological evaluation of 2,4-dinitroaryldithiocarbamate derivatives as novel monoacylglycerol lipase inhibitors” (J Med Chem, 2012):
Positions count from the first letter of the chain named. Active and inactive are the calls of the source. The rule behind the calls is not given here.

Legend:
Monoglyceride lipase = biological target: T1, Monoglyceride lipase (Homo sapiens, UniProt Q99685); experiment: Inhibition of human recombinant MAGL using [3H]-2-OG as substrate after 10 mins by liquid scintillation counter
T1 sequence (Q99685 whole entry): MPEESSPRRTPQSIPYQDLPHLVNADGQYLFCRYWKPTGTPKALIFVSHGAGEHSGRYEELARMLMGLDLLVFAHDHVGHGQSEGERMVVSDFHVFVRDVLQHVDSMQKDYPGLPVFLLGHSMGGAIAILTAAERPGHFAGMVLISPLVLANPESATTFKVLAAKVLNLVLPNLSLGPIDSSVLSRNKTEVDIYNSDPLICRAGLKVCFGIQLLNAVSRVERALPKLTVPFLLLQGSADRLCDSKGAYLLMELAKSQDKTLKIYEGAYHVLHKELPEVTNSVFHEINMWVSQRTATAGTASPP
Procedure, shortened: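 Purified recombinant hMAGL (5 ng; Tris pH 8.0, 50 mM, 0.1% BSA) with inhibitor in DMSO and [3H]-2-OG (10 μM), 10 min at 37 °C; stopped with ice-cold methanol–chloroform, aqueous-phase radioactivity by liquid scintillation, no-enzyme blanks subtracted; pIC50 from dose–response, mean ± SEM of three experiments in duplicate.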

[1] = biological target: T2, Monoglyceride lipase (Mus musculus) (UniProt O35678); experiment: Inhibition of MAGL in mouse B16 cells assessed as increase in 2-arachidonoylglycerol level at 10 uM after 8 hrs by isotope dilution HPLC-MS method; assay type: cell-based
T2 sequence (whole entry): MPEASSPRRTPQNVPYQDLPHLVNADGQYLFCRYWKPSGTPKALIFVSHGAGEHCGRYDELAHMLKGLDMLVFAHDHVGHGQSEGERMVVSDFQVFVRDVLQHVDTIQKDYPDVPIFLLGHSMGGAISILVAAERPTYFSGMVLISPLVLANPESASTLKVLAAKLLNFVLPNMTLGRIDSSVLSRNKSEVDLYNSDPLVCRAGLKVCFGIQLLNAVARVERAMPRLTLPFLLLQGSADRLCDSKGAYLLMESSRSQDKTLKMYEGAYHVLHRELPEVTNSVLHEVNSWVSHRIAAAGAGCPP
Procedure, shortened: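 Murine B16 melanoma cells (MEMα, 10% FBS, 37 °C, 5% CO2), 5 × 10^6 cells/condition seeded 12 h, then exposed 8 h to 10 μM inhibitor or 0.1% DMSO in 1% FBS medium; cells plus medium extracted with chloroform–methanol with d5-2-AG, silica SPE cleanup, 2-AG quantified by APCI-positive HPLC–MS isotope dilution, normalized to vehicle.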

[2] = biological target: T3, Monoglyceride lipase (Homo sapiens) (UniProt Q99685); experiment: Inhibition of MAGL at 10^-8.5 M after 30 mins by liquid scintillation counter
T3 sequence (whole entry): T1 sequence (Q99685 whole entry)
Procedure, shortened: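 Pure MAGL (105 ng, 20 μL) incubated 30 min at room temperature with inhibitor at 10−3 to 10−6 M or DMSO, then diluted 300-fold in Tris pH 8.0; after 15 min, aliquot assayed with [3H]-2-OG by standard protocol; same nominal post-dilution concentrations also assayed directly; percent of control, one-way ANOVA with Dunnett's test.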

[3] = system: T4, Monoglyceride lipase (Homo sapiens), Q99685 [C201A]; experiment: Inhibition of human MAGL C201A mutant expressed in Escherichia coli
T4 sequence (whole entry): T1 sequence (Q99685 whole entry) with C201A
Procedure, shortened: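 Homogenates of E. coli expressing wild-type or C201A, C208A, C242A or C208A/C242A mutant MAGL used as enzyme source in the [3H]-2-OG hydrolysis assay; n = 3 in duplicate.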

IC50 (Monoglyceride lipase): 0.155 µM | inhibition [1]: Active | inhibition [2]: inactive | inhibition [3]: Active
SMILES: CC(C)(C)c1ccc(CN2CCN(C(=S)Sc3ccc([N+](=O)[O-])cc3[N+](=O)[O-])CC2)cc1
